# HTR1A agonist – 5-HT1a (human) receptor agonism. P08908. CHO 5-HT1a Ga15 NFAT-bla reporter, FRET ratio; 0% basal, 100% maximal reference agonist. activation, % at 10 µM. hit rate 0.56% among 65,000. AID 567;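 active means activation above the screen-wide mean activation plus 3 SD, cut at about 19% in these data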;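 further: 0% = DMSO wells and 100% = 5-CT at EC100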
# 5-HT1A blocker – blocks the human serotonin 5-HT1a receptor | P08908 | CHO 5-HT1a Ga15 NFAT-bla reporter, antagonist mode | inhibition, % at 10 µM | hit rate 0.68% among 62,000 | AID 612;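 active means inhibition above the mean of all tested compounds plus 3 SD, cut at about 43% in these data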;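 further: receptor stimulated by 5-CT agonist at 100 nM near EC80; beta-lactamase reporter measured by ratiometric fluorescence of a cleavable substrate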
# S1P1 ag-PAM – agonists and agonism potentiators of human S1P1 receptor | P21453 | S1P1 CRE-bla cells, forskolin, beta-lactamase FRET, potentiator mode; S1P1 agonist co-added at EC20, 2 nM; 100% = saturating reference agonist, 0% = basal | activation, % at 9.5 µM | hit rate 0.57% among 56,000;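 active means activation above a cutoff set at the mean activation of all tested compounds plus 3 SD, cut at about 54% in these data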;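 further: forskolin at 4 µM as EC80 and the EC20 agonist is SEW2871; 100% = SEW2871 at its EC100 plus forskolin at EC80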
# HTR1E antagonist – antagonists of human 5-HT1E serotonin receptor; P28566; inhibition, % at 6 µM; CHO 5-HT1E Ga15 NFAT-bla reporter, FRET, antagonist; hit rate 0.99% among 65,000;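 active means inhibition above a set limit, the mean inhibition across every tested compound plus 3 SD, cut at about 29% in these data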;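 further: signal is the 460 over 535 nm emission ratio of beta-lactamase substrate; 0% = agonist plus DMSO wells and 100% = wells without agonist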
# 5HT1E ag – activates the human 5-HT1E serotonin receptor; P28566; CHO 5-HT1E Ga15 NFAT-bla reporter, FRET; 0% DMSO wells, 100% control agonist wells; activation, % at 6 µM; hit rate 0.69% among 65,000; AID 574;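 active means activation above a set limit, the screen-wide mean activation plus 3 SD, cut at about 8.5% in these data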;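 further: 100% = positive control agonist at 1 µM giving full maximal response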
# S1P3 ag – activates the human S1P3 receptor. hit rate 0.1% among 60,000. S1P3 NFAT-BLA reporter cells, agonism, FRET ratio; relative to 1 µM S1P, basal subtracted. Q99500. activation, % at 4.5 µM;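 active means activation above the screen-wide mean plus 3 SD, cut at about 4.5% in these data, passing the limit was not always enough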
# Target sequence (Q99500 whole entry, looked up): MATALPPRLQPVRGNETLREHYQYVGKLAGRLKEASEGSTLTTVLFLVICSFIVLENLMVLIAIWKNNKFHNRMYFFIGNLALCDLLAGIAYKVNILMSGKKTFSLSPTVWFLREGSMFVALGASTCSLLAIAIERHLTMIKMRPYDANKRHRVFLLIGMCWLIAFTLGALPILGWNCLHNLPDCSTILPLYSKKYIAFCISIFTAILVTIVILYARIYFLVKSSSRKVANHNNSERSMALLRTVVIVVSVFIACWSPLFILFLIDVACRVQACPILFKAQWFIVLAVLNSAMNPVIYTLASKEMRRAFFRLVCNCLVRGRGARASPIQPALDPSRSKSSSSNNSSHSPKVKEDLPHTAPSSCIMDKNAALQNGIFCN
#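 Assay system: CHO cells stably expressing human S1P3, Gα16 and NFAT-β-lactamase reporter. Timing: overnight plating, 4 h compound 37 °C, 2 h substrate RT. Signal: β-lactamase FRET emission ratio 460/535 nm. Measure: percent activation versus median 1 µM S1P response, basal-subtracted, per plate. Repeats: primary screen single test, confirmation screen in triplicate.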
# * = called active by the depositor; . = not tested or not shown. In the library only some 3% were active in any assay of this set; here they are far more common.
SMILES,HTR1A agonist,5-HT1A blocker,S1P1 ag-PAM,HTR1E antagonist,5HT1E ag,S1P3 ag
CCOc1ccc2[nH]c(=O)c(CN(CCO)C(c3nnnn3C3CCCCC3)C(C)C)cc2c1 (centres undefined),-0.8,-6.4,6.9,0.3,-0.1,-0.9
CCOC(=O)N1CC=C2C(C#N)=C(N)C(C#N)(C#N)[C@H](c3ccc(OCC)c(OCC)c3)[C@H]2C1,2.1,-9.2,10.3,-7.3,0.9,-0.4
CCCSc1nc(N)c(C#N)c(-c2ccc(C)cc2)c1C#N,1.1,-22.7,7.8,1.5,-0.4,-1.1
CN(Cc1ccccc1)C(=O)c1ccc2c(c1)OCCO2,-2.7,0.5,-6.1,4.1,0.2,-0.4
COc1ccc(OC)c(C(c2nnnn2Cc2ccccc2)N2CCN(C3CCCCC3)CC2)c1 (centres undefined),-2.7,15.1,-18.9,-9.4,0.0,-1.8
O=C1CCCN1CCCNc1ncnc2c1[nH]c1ccc(Cl)cc12,-0.2,-4.3,-30.7,34.7*,0.1,0.1
COc1cccc2cc(-c3nnc(SCC(=O)Nc4nc(C)cs4)n3C)oc12,0.6,-0.3,-5.7,12.7,-0.1,-1.4
COc1ccccc1OCC(O)CN1C(=O)NC(C)(C)C1=O (centres undefined),-2.0,8.4,-10.7,-4.5,1.3,0.4
COc1cc(OC)c(OC)cc1CNC1CCCCCC1,33.0*,7.6,-9.3,18.1,-0.3,-1.5
CC(=O)N1CCCc2cc(S(=O)(=O)NC(C(=O)NC(C)c3ccccc3)C(C)C)ccc21 (centres undefined),-3.5,-13.2,4.2,0.6,0.6,-1.5
COC(=O)c1ccc(COc2ccc(C3C4=C(CCCC4=O)Nc4onc(C)c43)cc2)cc1 (centres undefined),-3.2,-11.7,-18.5,-1.6,0.2,-0.4
C=C(C)COc1ccc(-c2[nH]ncc2-c2ccc(OC)c(OC)c2)c(O)c1,-0.3,40.2,-13.9,36.5*,0.8,-1.2
Cc1cccc(N2CCN(C(=O)CSCc3c(C)noc3C)CC2)c1C,-0.7,17.4,81.7*,1.5,1.2,-1.4
CCCC(=O)Nc1ccc2oc(-c3ccc(OC)c(Br)c3)nc2c1,0.6,-9.5,98.1*,6.2,0.3,-0.5
O=C(Nc1ccc(NC(=O)c2ccco2)nc1)c1ccccn1,-2.5,5.4,.,-2.4,34.4*,.
COc1cccc(OCC(O)CN2CCC(Cc3ccccc3)CC2)c1 (centres undefined),8.8,51.7*,2.0,-0.8,1.2,-0.6
CCCc1nc2ccccc2c2nc(N)nn12,-3.4,-4.9,-27.7,34.2*,0.8,0.0
CS(=O)(=O)N(CC(=O)N1CCCCCC1)c1cccc(Br)c1,-0.3,-5.3,.,-6.9,0.3,.
COCCn1c(=O)[nH]c2cc(C(=O)NCCN3CCN(c4ccccc4F)CC3)ccc2c1=O,0.6,51.6*,.,11.8,-0.3,.
COc1ccc(OCc2nc(C#N)c(N3CCN(c4ccc(OC)cc4)CC3)o2)cc1,-2.2,51.8*,10.1,7.3,-0.4,-1.5
CC1(C)CC(=O)C(C=N)=C(O)C1,-2.1,.,-6.3,3.5,0.9,-2.1
CCCC(=O)Nc1ccc(-c2nc3cc(C)c(C)cc3o2)c(O)c1,-0.7,-9.4,38.4,-7.4,0.3,-1.0
O=C(Nc1ncnc2c1CCC2)C12CC3CC(CC(C3)C1)C2,40.0*,2.5,-2.2,16.3,0.2,-1.0
CCn1c(SCCOc2ccc(OC)cc2)nnc1C(CO)NC(=O)c1ccc(OC)cc1 (centres undefined),0.9,-2.9,-8.0,2.6,0.2,-1.2
O=C(NCc1ccncc1)/C(=N/O)c1ccccc1,-2.4,-0.3,17.0,-1.5,-0.3,-1.4
SMILES,HTR1A agonist,5-HT1A blocker,S1P1 ag-PAM,HTR1E antagonist,5HT1E ag,S1P3 ag
COC(=O)c1sccc1NC(=O)c1ccc(Br)o1,-0.8,1.4,-29.7,20.2,-0.2,-0.9
CC1(C)CC(=O)c2cc(OCC(=O)NCCCN3CCN(c4ccccc4F)CC3)ccc2O1,5.3,27.7,-13.7,4.9,9.6*,-0.7
CN1CCN(c2nc(-c3ccncc3)nc3ccccc23)CC1,4.0,-3.9,.,6.2,9.1*,-0.1
O=C(CSc1nc(-c2cccs2)cc(C(F)(F)F)n1)NCc1ccco1,-3.3,3.8,-1.3,3.8,0.5,-1.0
CC(=O)Nc1ccc(S(=O)(=O)/N=C2\SCCN2S(=O)(=O)c2ccc(NC(C)=O)cc2)cc1,73.0*,-6.8,-0.7,-3.0,0.4,0.4
COc1ccc(-n2nc3ccc(NS(C)(=O)=O)cc3n2)cc1Cl,-1.7,10.0,102.9*,11.0,0.4,-0.7
COc1cccc2sc(Nc3nnc(-c4ccccc4Cl)o3)nc12,-4.1,64.0*,-184.9,25.1,1.6,-0.5
CC1(C)CC(=O)c2cc(OCC(=O)NCc3cccnc3)ccc2O1,-0.3,-4.7,-17.9,0.3,0.4,0.0
Cc1ccc2nc3c(cc(C#N)c(=O)n3-c3nccs3)c(=O)n2c1,58.9*,-87.7,-110.4,-31.2,13.3*,12.0*
COc1ccccc1N1CCN(C(=O)CSc2nc(-c3ccccc3)cc(=O)[nH]2)CC1,8.7,-1.8,3.1,-10.6,15.3*,0.1
Cc1[nH]c(=O)[nH]c(=O)c1CSc1nnc([C@@H](NC(=O)OC(C)(C)C)C(C)C)o1,0.3,-9.0,10.2,-19.1,0.1,0.1
COc1ccc(C2=NOC(C(=O)NCc3ccc(F)cc3)C2)cc1 (centres undefined),-1.9,40.5,11.6,56.3*,-0.3,0.0
COc1ccc(OCCOCC(O)CN2CCOCC2)cc1 (centres undefined),0.5,2.2,-3.3,-5.2,0.4,-1.1
CN1CCN(C2=C(Cl)C(=O)N(Cc3ccccc3)C2=O)CC1,-0.3,2.8,15.8,5.1,16.9*,-1.7
CC(=O)Nc1nc(=O)c2ccccc2s1,-5.5,47.3*,-1.3,-10.0,-0.7,-1.5
Cn1c(=O)cc(OCC(=O)NCCCN2CCN(c3cccc(Cl)c3)CC2)c2ccccc21,0.8,27.6,-8.7,1.7,9.3*,-0.3
COc1cccc(NC(=O)N(Cc2cc3cc(C)cc(C)c3[nH]c2=O)CC2COCCO2)c1 (centres undefined),-0.8,-3.4,-6.6,1.9,-0.2,-1.9
CCOc1ccccc1N1CCN(C(=O)c2ccncc2)CC1,0.3,-1.3,5.5,2.2,1.5,-1.3
Cc1ccc(-c2nnn(CC(=O)N(c3cccc(F)c3)C(C(=O)NC3CCCC3)c3ccco3)n2)o1 (centres undefined),-0.8,27.3,-8.2,32.2*,1.3,0.5
CCOC(=O)c1c(NC(=O)c2cc(C3CC3)on2)sc(C(C)=O)c1C,-0.5,-0.4,1.8,-5.5,0.9,-0.5

# Assay outcomes: PubChem BioAssay, The Scripps Research Institute Molecular Screening Center
